Screens as filed in PubChem BioAssay.
TRPC4 PAM: TRPC4 (mouse) allosteric potentiation; B-score at 10 µM; 310,000 compounds, 0.42% hits; HEK293 TRPC4beta/mu-opioid, DAMGO EC20, Fluo-4 Ca2+ flux; active compounds read high;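 active = B-score of calcium response area above 5 SD of library B-scores, with initial fluorescence ratio within 5 SD of library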
TRPC4 agonist: activators of mouse TRPC4 channel | HEK293 TRPC4beta/mu-opioid, Fluo4 calcium fluorescence; active compounds read high | B-score at 10 µM | 310,000 compounds, 0.49% hits | AID 2237;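 active = B-score above 5 SD of library B-scores, and initial fluorescence ratio not above library mean plus 5 SD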;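 also: positive B-score marks a calcium rise read as TRPC4 activation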
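Incubation: 45 min room-temperature Fluo4 loading, 110 s read / System: HEK293 cells stably co-expressing mouse TRPC4beta and mu-opioid receptor / Signal: Fluo4 fluorescence, kinetic / Control set: buffer (low) and maximal DAMGO (high) / Measure: integrated baseline-normalised fluorescence ratio, converted to per-well B score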
TRPC4 block: inhibitors of mouse TRPC4 channel | HEK293 TRPC4beta/mu-opioid, DAMGO-evoked Fluo4 calcium flux; active compounds read low | 300,000 compounds, 0.39% hits | AID 2247 | B-score at 10 µM | Q9QUQ5;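 active = B-score over 3 SD under the library average, no early fluorescence shift, positive overall ratio signal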
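Assay system: Stable TRPC4beta/mu-opioid receptor HEK293 cells | Reagent: DAMGO in two steps, submaximal then maximal | Compound dosing: Single concentration per test compound | Signal: Fluo4 Ca2+ flux fluorescence | Evaluation: Per-well B score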
TRPC6 activator: activators of mouse TRPC6 channel | HEK293-TRPC6 membrane potential dye fluorescence; active compounds read high | B-score at 10 µM | 310,000 compounds, 0.13% hits | AID 2550;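 active = B-score of the integrated fluorescence ratio above library mean plus 3 SD, and starting fluorescence ratio within library mean plus 5 SD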;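 also: higher score means more depolarization so channel activation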
Kir21 block: blocks the mouse Kir2.1 inward-rectifier potassium channel; P35561; 310,000 compounds, 0.85% hits; AID 1672; B-score at 10 µM; HEK293-Kir2.1, FluxOR thallium flux fluorescence; active compounds read low;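 active = fluorescence ratio B-score at or below minus 3 SD of library scores, with starting-brightness B-score within 2 SD, cut at about -4.2 in these data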;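 also: channel flux triggered by added potassium and thallium sulfate stimulus; B-score of peak minus minimum fluorescence over baseline after thallium stimulus; more negative B-score means stronger Kir2.1 block with less thallium influx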
Target sequence (P35561 whole entry, looked up): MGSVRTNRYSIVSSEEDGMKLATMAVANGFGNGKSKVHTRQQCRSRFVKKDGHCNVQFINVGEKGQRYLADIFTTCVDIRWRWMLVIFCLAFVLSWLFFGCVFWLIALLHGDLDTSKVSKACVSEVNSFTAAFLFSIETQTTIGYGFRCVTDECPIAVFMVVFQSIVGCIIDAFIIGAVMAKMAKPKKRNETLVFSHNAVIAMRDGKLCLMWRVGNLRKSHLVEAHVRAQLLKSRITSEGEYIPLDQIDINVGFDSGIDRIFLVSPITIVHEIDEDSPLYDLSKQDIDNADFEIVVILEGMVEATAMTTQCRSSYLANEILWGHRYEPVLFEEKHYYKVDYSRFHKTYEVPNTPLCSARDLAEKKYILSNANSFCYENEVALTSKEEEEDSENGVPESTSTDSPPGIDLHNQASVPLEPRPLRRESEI
TRPC6 inhibitor: mouse TRPC6 channel inhibition | Q61143 | 310,000 compounds, 1.1% hits | HEK293-TRPC6, membrane potential dye, ACh-evoked depolarization; active compounds read low | B-score at 10 µM | AID 2553;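 active = B-score under library mean minus 3 SD, initial fluorescence not abnormally high, positive integrated signal ratio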;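 also: B-score derived from integrated fluorescence ratio over the kinetic read; more negative B-score means stronger inhibition of depolarization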
TRPC4 spec 2: second check of whether TRPC6 inhibitors also affect mouse TRPC4; shares compounds with TRPC6 inhibitor; HEK293 TRPC4/MOR, membrane potential dye fluorescence; channel activated by saturating DAMGO dose; inhibition, % at 10 µM; 920 compounds, 42% hits;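 active = compounds whose fluorescence signal differed from control wells by over 3 SD, either direction, in both duplicate plates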
TRPC4 spec: mouse TRPC4 off-target activity of TRPC6 inhibitors; HEK293 TRPC4/mu-opioid, membrane potential fluorescence; shares compounds with TRPC6 inhibitor; activity change, negative = inhibition, % at 10 µM; AID 2777; 920 compounds, 61% hits;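 active = rise or fall in signal beyond 3 SD of buffer-only wells in both replicate plates, either sign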;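 also: integrated kinetic ratio of fluorescence range over baseline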
HEK293 MPD ctr 2-1: parental HEK293 nonspecific activity of TRPC6 inhibitors, second screen; 920 compounds, 31% hits; shares compounds with TRPC6 inhibitor; AID 2779; signal change vs control, % at 10 µM; parental HEK293 membrane potential dye fluorescence; maximal acetylcholine challenge after compound addition;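 active = membrane potential signal moving either way by over 3 SD of the maximum-effect control, in both duplicate plates, meaning non-specific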
HEK293 MPD ctr-1: checks TRPC6 inhibitor effects in parental HEK293 cells; shares compounds with TRPC6 inhibitor; parental HEK293 membrane potential dye fluorescence; membrane potential signal change, % at 10 µM; 920 compounds, 60% hits; AID 2780;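 active = membrane potential signal shifting up or down by more than 3 SD of buffer-only wells, on both duplicate plates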
HEK293 MPD ctr-2: checks TRPC6 modulator effects in parental HEK293 cells; shares compounds with TRPC6 inhibitor; membrane potential dye fluorescence; membrane potential signal change, % at 10 µM; 2,400 compounds, 51% hits; AID 488924;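 active = membrane potential signal moves up or down beyond 5 SD from buffer-only wells, on both duplicate plates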
HEK293 MPD ctr 2-2: second counter-screen for TRPC6 modulators: effect in parental HEK293 cells | shares compounds with TRPC6 inhibitor | membrane potential dye fluorescence; after compound, maximal acetylcholine stimulation | inhibition, % at 10 µM | 2,400 compounds, 14% hits;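 active = membrane potential signal drops by more than 5 SD from the mean control signal, in both duplicate plates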
TRPC4 ctr mod: selectivity of TRPC6 modulators against mouse TRPC4 | HEK293 TRPC4/mu-opioid, membrane potential fluorescence | 2,400 compounds, 69% hits | percent change from control (negative = decrease, positive = increase), % at 10 µM | shares compounds with TRPC6 inhibitor;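 active = membrane potential signal moved up or down beyond 5 SD of buffer control wells, in both duplicate plates, actives on both sides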
TRPC4/MOR inh 2: second check of whether TRPC6 modulators also affect mouse TRPC4; shares compounds with TRPC6 inhibitor; HEK293 TRPC4/mu-opioid, membrane potential dye fluorescence; stimulated with maximal-effect DAMGO; inhibition, % at 10 µM; 2,400 compounds, 55% hits; AID 488928;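 active = drop in membrane potential signal beyond 5 SD of the control wells in both duplicate plates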;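 also: TRPC4 counter screen for TRPC6 hits run under conditions tuned for TRPC6 not TRPC4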
TRPC6 block conf: mouse TRPC6 inhibitor confirmation; shares compounds with TRPC6 inhibitor; HEK293-TRPC6, membrane potential dye, ACh-evoked depolarization; inhibition, % at 10 µM; 3,300 compounds, 43% hits;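 active = fluorescence ratio falls more than 5 SD below the full-stimulation control mean, in both duplicate runs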;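 also: integrated fluorescence ratio of peak minus minimum over baseline after agonist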
TRPC6 act confirm: mouse TRPC6 activator confirmation | activation, % at 10 µM | shares compounds with TRPC6 inhibitor | AID 488961 | 2,800 compounds, 11% hits | HEK293-TRPC6 membrane potential dye fluorescence, FDSS;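 active = ratio signal rise beyond 5 SD above unstimulated control wells' mean, seen in both duplicate runs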
Hits are given with their value; - = inactive; . = not tested or not shown; + = active, no number. Compounds with a hit are over-represented: about 2.9% of the library has one in this group of screens.

SMILES	TRPC4 PAM	TRPC4 agonist	TRPC4 block	TRPC6 activator	Kir21 block	TRPC6 inhibitor	HEK293 MPD ctr-2	HEK293 MPD ctr 2-2	TRPC4 ctr mod	TRPC4/MOR inh 2	TRPC6 block conf	TRPC6 act confirm	others
Cc1nnc(SCCn2c(N3CCN(C)CC3)nc3c2c(=O)n(C)c(=O)n3C)s1	-	-	-	-	-	-13	-231.0%	96.5%	-35.0%	59.0%	72.0%	-
CCOC(=O)C1CCN(CC(O)COC(CC)c2ccccc2)CC1 (stereo not drawn)	-	-	-	-	-	-	.	.	.	.	.	.
CCN(CC)CCC(=O)N1c2ccccc2Sc2ccc(Cl)cc21	-	-	-	-	-	-5.4	216%	-	35%	46%	78%	.
CSc1cccc(NC(=O)CCCNC(=O)c2ccc(Cl)cc2)c1	-	-	-	-	-	-	.	.	.	.	.	.
CCCn1ncc(CN2CCC(n3nccc3NC(=O)c3ccccc3OC)CC2)c1C	-	-	-	-	-	-	.	.	.	.	.	.
COc1ccc(Br)cc1-c1nc(CCl)cs1	-	-	-	-	-	-	.	.	.	.	.	.
Cc1ccc(-n2nc3c(c2NC(=O)C(C)C)CS(=O)(=O)C3)cc1	-	-	-	-	-	-5.5	-	-	21%	-	-	.
O=C(Nc1nnc(C2CC2)s1)C1Cc2ccccc2CN1S(=O)(=O)c1ccccc1F (stereo not drawn)	-	-	-	-	-	-	.	.	.	.	.	.
CCCCC(=O)N1CCN(c2nc3ccc(OCC)cc3s2)CC1	-	-	-	-	-	-	.	.	.	.	.	.
O=C(CSc1nnc(-c2ccco2)n1Cc1ccccc1)OC1CCCCC1	-	-	-	11.8	-	-	382.5%	-	53.0%	52.0%	-	86.0%
CC(=O)Nc1ccc(S(=O)(=O)NC2=C(N3CCN(Cc4ccccc4)CC3)C(=O)c3ccccc3C2=O)cc1	-	-	-6	-	-	-6.56	-224.5%	-	-34.0%	90.5%	68.0%	-
O=C(c1cccs1)N1CCC(c2nc3c(nnn3Cc3c(Cl)cccc3Cl)c(=O)[nH]2)CC1	-	-	-	-	-	-5.4	-	-	-	-	-	-
CC(C)Cc1nnc(NC(=O)c2ccc3c(=O)n4c(nc3c2)CCC4)s1	-	-	-	-	-	-7.7	.	.	.	.	-	-	TRPC4 spec 2=-;TRPC4 spec=-15%;HEK293 MPD ctr 2-1=-;HEK293 MPD ctr-1=-280%
